From ChEMBL document CHEMBL2401679, “Synthesis and on-target antibacterial activity of novel 3-elongated arylalkoxybenzamide derivatives as inhibitors of the bacterial cell division protein FtsZ” (2013)
≈ marks a conversion by molar mass, not a printed value. Calls of active or inactive are those of the source. The calls are words filed in the database; no cut-off is given here.

Columns and labels:
[1] = system: Streptococcus pyogenes; experiment: Antibacterial activity against penicillin-susceptible Streptococcus pyogenes after 24 hrs by broth microdilution method; assay type: functional
Method in brief: (§1)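 MIC by broth microdilution following the NCCLS standard method. Test strains were penicillin-susceptible: B. subtilis ATCC9372, S. aureus ATCC25923, S. pneumoniae ATCC49619 and Streptococcus pyogenes PS.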

[2] = system: Streptococcus pneumoniae; experiment: Antibacterial activity against penicillin-susceptible Streptococcus pneumoniae ATCC 49619 after 24 hrs by broth microdilution method; assay type: functional; settings: ATCC 49619, 24 h; method in brief: as §1
[3] = system: Staphylococcus aureus; experiment: Antibacterial activity against penicillin-resistant Staphylococcus aureus clinical isolate after 24 hrs by broth microdilution method; assay type: functional
Method in brief: (§2)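 MIC by standard broth microdilution following NCCLS recommendations. S. aureus ATCC29213 is a […] strain. The S. aureus PR strain is a penicillin-resistant clinical isolate that has not been characterized. The MIC was taken as the in vitro antibacterial activity value.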

[4] = system: Staphylococcus aureus; experiment: Antibacterial activity against penicillin-susceptible Staphylococcus aureus ATCC 25923 after 24 hrs by broth microdilution method; assay type: functional; settings: ATCC 25923, 24 h; method in brief: as §1
[5] = system: Staphylococcus aureus; experiment: Antibacterial activity against […] Staphylococcus aureus ATCC 29213 after 24 hrs by broth microdilution method; assay type: functional; settings: ATCC 29213, 24 h; method in brief: as §2
[6] = system: Bacillus subtilis; experiment: Antibacterial activity against penicillin-susceptible Bacillus subtilis ATCC 9372 after 24 hrs by broth microdilution method; assay type: functional; settings: ATCC 9372, 24 h; method in brief: as §1
[7] = system: Staphylococcus aureus; experiment: Inhibition of cell division in penicillin-susceptible Staphylococcus aureus ATCC 25923 assessed as lowest concentration required to ballooning after 5 hrs by phase-contrast light microscopy analysis; assay type: functional
Method in brief: (§3)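 Cell morphology of B. subtilis ATCC9372 or S. aureus ATCC25923 was examined by phase-contrast light microscopy. The value recorded is the lowest compound concentration at which B. subtilis filamentation or S. aureus ballooning appeared. This is taken as on-target cell division inhibition.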

[8] = system: Bacillus subtilis; experiment: Inhibition of cell division in penicillin-susceptible Bacillus subtilis ATCC 9372 assessed as lowest concentration required to filamentation after 5 hrs by phase-contrast light microscopy analysis; assay type: functional; method in brief: as §3
[9] = system: Staphylococcus aureus; experiment: Ratio of compound MIC to 3-MBA MIC for penicillin-susceptible Staphylococcus aureus ATCC 25923; assay type: functional
[10] = system: Bacillus subtilis; experiment: Ratio of compound MIC to 3-MBA MIC for penicillin-susceptible Bacillus subtilis ATCC 9372; assay type: functional
[11] = system: Staphylococcus aureus; experiment: Inhibition of cell division in penicillin-susceptible Staphylococcus aureus ATCC 25923 at 2048 to 4096 ug/ml after 5 hrs by phase-contrast light microscopy analysis; assay type: functional, organism-based
[12] = system: Bacillus subtilis; experiment: Inhibition of cell division in penicillin-susceptible Bacillus subtilis ATCC 9372 at 2048 to 4096 ug/ml after 5 hrs by phase-contrast light microscopy analysis; assay type: functional, organism-based
[13] = system: Staphylococcus aureus; experiment: Ratio of compound MIC to 3-MBA MIC for penicillin-resistant Staphylococcus aureus clinical isolate; assay type: functional
[14] = system: Bacillus subtilis; experiment: Ratio of compound to 3-MBA for inhibition of cell division in penicillin-susceptible Bacillus subtilis ATCC 9372; assay type: functional

Row | Structure (SMILES) | MIC [1] [µg/mL] | MIC [2] [µg/mL] | MIC [3] [µg/mL] | MIC [4] [µg/mL] | MIC [5] [µg/mL] | MIC [6] [µg/mL] | INH [7] [µg/mL] | INH [8] [µg/mL] | Ratio [9] | Ratio [10] | inhibition [11] | inhibition [12] | Ratio [13] | Ratio [14]
1 | CCCOCCCCCOc1cccc(C(N)=O)c1 | > 128 | > 128 | 32 (≈ 121 µM) | 16 (≈ 60.3 µM) | 32 (≈ 121 µM) | 32 (≈ 121 µM) | 32 | 8 |  |  |  |  |  | 
2 | CCCCOCCCCCOc1cccc(C(N)=O)c1 | > 128 | > 128 | 8 (≈ 28.6 µM) | 8 (≈ 28.6 µM) | 4 (≈ 14.3 µM) | 8 (≈ 28.6 µM) | 16 | 8 | 256 | 512 |  |  |  | 
3 | CCOCCCCCOc1cccc(C(N)=O)c1 | > 128 | > 128 | 64 (≈ 255 µM) | 64 (≈ 255 µM) | 64 (≈ 255 µM) | 64 (≈ 255 µM) | 128 | 64 |  |  |  |  |  | 
4 | NC(=O)c1cccc(OCCSc2nc3ccccc3s2)c1 | > 128 | > 128 | > 128 | 2050 (≈ 6200 µM) | > 128 | 32 (≈ 96.8 µM) | 1024 | 16 |  |  |  |  |  | 
5 | NC(=O)c1cccc(OCCCCSc2nc3ccccc3s2)c1 | > 128 | > 128 | > 128 | 1020 (≈ 2860 µM) | > 128 | 128 (≈ 357 µM) | 512 | 128 |  |  |  |  |  | 
6 | NC(=O)c1cccc(OCCCCCCl)c1 | > 128 | > 128 | 32 (≈ 132 µM) | 32 (≈ 132 µM) | 32 (≈ 132 µM) | 64 (≈ 265 µM) | 32 | 32 |  |  |  |  |  | 
7 | COc1ccc(OCCCCOc2cccc(C(N)=O)c2)cc1 | > 128 | > 128 | > 128 | 4100 (≈ 13000 µM) | > 128 | 1020 (≈ 3250 µM) |  | 32 |  |  | inactive |  |  | 
8 | NC(=O)c1cccc(OCCCCCBr)c1 | > 128 | > 128 | 32 (≈ 112 µM) | 32 (≈ 112 µM) | 16 (≈ 55.9 µM) | 64 (≈ 224 µM) | 64 | 32 |  |  |  |  |  | 
9 | NC(=O)c1cccc(OCCCCn2cncn2)c1 | > 128 | > 128 | > 128 | 1020 (≈ 3930 µM) | > 128 | 1020 (≈ 3930 µM) | 1024 |  |  |  |  | inactive |  | 
10 | NC(=O)c1cccc(OCCCCOc2ccccc2)c1 | > 128 | 128 (≈ 449 µM) | > 128 | 1020 (≈ 3590 µM) | > 128 | 64 (≈ 224 µM) | 512 | 32 |  |  |  |  |  | 
11 | Cc1nc2ccccc2n1CCCCOc1cccc(C(N)=O)c1 | > 128 | > 128 | > 128 | 1020 (≈ 3170 µM) | > 128 | 1020 (≈ 3170 µM) |  |  |  |  | inactive | inactive |  | 
12 | NC(=O)c1cccc(OCCCCOc2ccc(Cl)cc2)c1 | > 128 | > 128 | > 128 | 1020 (≈ 3200 µM) | > 128 | 0.5 (≈ 1.56 µM) | 256 | 0.25 |  |  |  |  |  | 
13 | NC(=O)c1cccc(OCCCOc2ccc(Cl)cc2)c1 | > 128 | > 128 | > 128 | 1020 (≈ 3350 µM) | > 128 | 16 (≈ 52.3 µM) | 512 | 4 |  |  |  |  |  | 
14 | NC(=O)c1cccc(OCCCCBr)c1 | > 128 | > 128 | 8 (≈ 29.4 µM) | 8 (≈ 29.4 µM) | 8 (≈ 29.4 µM) | 16 (≈ 58.8 µM) | 8 | 8 | 256 | 256 |  |  | 512 | 
15 | NC(=O)c1cccc(OCCCCOc2ccc([N+](=O)[O-])cc2)c1 | > 128 | > 128 | > 128 | 1020 (≈ 3100 µM) | > 128 | 32 (≈ 96.9 µM) | 512 | 32 |  |  |  |  |  | 
16 | COc1ccc(OCCCOc2cccc(C(N)=O)c2)cc1 | > 128 | > 128 | > 128 | 1020 (≈ 3400 µM) | > 128 | 1020 (≈ 3400 µM) | 512 | 1024 |  |  |  |  |  | 
17 | NC(=O)c1cccc(OCCCSc2nc3ccccc3[nH]2)c1 | > 128 | > 128 | > 128 | 1020 (≈ 3130 µM) | > 128 | 16 (≈ 48.9 µM) | 512 | 4 |  |  |  |  |  | 
18 | NC(=O)c1cccc(OCCCCCCCl)c1 | > 128 | > 128 | 32 (≈ 125 µM) | 32 (≈ 125 µM) | 64 (≈ 250 µM) | 16 (≈ 62.6 µM) | 32 | 4 |  | 256 |  |  |  | 128
19 | NC(=O)c1cccc(OCCCSc2nc3ccccc3s2)c1 | > 128 | > 128 | > 128 | 512 (≈ 1490 µM) | > 128 | 512 (≈ 1490 µM) | 256 | 512 |  |  |  |  |  | 
20 | NC(=O)c1cccc(OCCBr)c1 | > 128 | > 128 | 128 (≈ 524 µM) | 64 (≈ 262 µM) | 128 (≈ 524 µM) | 128 (≈ 524 µM) | 16 | 64 |  |  |  |  |  | 
21 | NC(=O)c1cccc(OCCCCl)c1 | > 128 | > 128 | 64 (≈ 300 µM) | 64 (≈ 300 µM) | 64 (≈ 300 µM) | 128 (≈ 599 µM) | 64 | 64 |  |  |  |  |  | 
22 | NC(=O)c1cccc(OCCCBr)c1 | > 128 | > 128 | 128 (≈ 496 µM) | 64 (≈ 248 µM) | 64 (≈ 248 µM) | 128 (≈ 496 µM) | 32 | 128 |  |  |  |  |  | 
23 | NC(=O)c1cccc(OCCCn2cncn2)c1 | > 128 | > 128 | > 128 | 2050 (≈ 8320 µM) | > 128 | 32 (≈ 130 µM) | 1024 | 16 |  |  |  |  |  | 
24 | NC(=O)c1cccc(OCCCCCl)c1 | > 128 | > 128 | 8 (≈ 35.1 µM) | 8 (≈ 35.1 µM) | 8 (≈ 35.1 µM) | 32 (≈ 141 µM) | 32 | 16 | 256 |  |  |  | 512 | 
25 | NC(=O)c1cccc(O)c1 | > 128 | > 128 | 4100 (≈ 29900 µM) | 4100 (≈ 29900 µM) | 4100 (≈ 29900 µM) | 512 (≈ 3730 µM) | 4096 | 4096 |  |  |  |  |  | 
26 | NC(=O)c1cccc(OCCCCn2ccnc2)c1 | > 128 | > 128 | > 128 | 256 (≈ 987 µM) | > 128 | 128 (≈ 494 µM) | 128 | 128 |  |  |  |  |  | 
27 | NC(=O)c1cccc(OCCCOc2ccccc2)c1 | > 128 | > 128 | > 128 | 1020 (≈ 3770 µM) | > 128 | 32 (≈ 118 µM) | 1024 | 8 |  |  |  |  |  | 
28 | COc1cccc(C(N)=O)c1 | > 128 | > 128 | 4100 (≈ 27100 µM) | 2050 (≈ 13500 µM) | 2050 (≈ 13500 µM) | 4100 (≈ 27100 µM) |  | 512 |  |  | inactive |  |  | 
29 | NC(=O)c1cccc(OCCCCCCBr)c1 | > 128 | > 128 | 64 (≈ 213 µM) | 64 (≈ 213 µM) | 64 (≈ 213 µM) | 32 (≈ 107 µM) | 64 | 16 |  |  |  |  |  | 
30 | NC(=O)c1cccc(OCCCOc2ccc([N+](=O)[O-])cc2)c1 | > 128 | > 128 | > 128 | 1020 (≈ 3240 µM) | > 128 | 4 (≈ 12.6 µM) | 512 | 4 |  |  |  |  |  | 
